Results reported in ChEMBL document CHEMBL1149875, “DNA threading bis(9-aminoacridine-4-carboxamides): effects of piperidine sidechains on DNA binding, cytotoxicity and cell cycle arrest” (Bioorg Med Chem, 2008).
Active and inactive are the calls of the source. The calls are words filed in the database; no cut-off is given here. *1 amine or outer side, *2 acyl side, *3 side chain or, on linkers, in order; H or OH if unused. Where a SMILES comes first, the peptide text is derived from it. Bridges are numbered along the chain shown (N, C = ends). Roman numbers before positions name the chains, in order. [ ]: non-standard residue; d: D form. Actinocin(1to9) = Cc1c2oc3c(C)ccc(C(=O)[*:2])c3nc-2c(C(=O)[*:1])c(N)c1=O; NMeV = CN[C@H](C(=O)O)C(C)C; Sar = CNCC(=O)O

Legend:
[1] = system: CCRF-CEM; experiment: Cell cycle arrest in human CCRF-CEM cells assessed as accumulation at G2/M phase at 10 times IC50 after 24 hrs by flow cytometry; format: functional
Summary of the method: (§1)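 CCRF-CEM cells seeded at 1 × 10^5 per ml in flasks and grown 24 h. Drug then added at 1×, 2×, 5× or 10× the measured 72 h IC50 and cells incubated a further 24 h; untreated controls. Cells washed in PBS, fixed in ice-cold ethanol, stained with propidium iodide and analysed by flow cytometry for % cells at G2/M.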

[2] = system: CCRF-CEM; experiment: Cytotoxicity against human CCRF-CEM cells after 72 hrs; format: functional, cell-based
Summary of the method: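 CCRF-CEM human leukaemia cells exposed to agents for 72 h at 37 °C in RPMI 1640 with 10% foetal bovine serum. Cells counted with a Coulter Counter, duplicates per concentration, experiment repeated ≥3 times; IC50 from curve fitting.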

[3] = system: Escherichia coli; experiment: Binding affinity to Escherichia coli pBR322 DNA assessed as equivalence binding ratio by agarose gel electrophoresis
Summary of the method: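 Supercoiled pBR322 closed circular DNA (150 ng, 23.6 µM bp) mixed with dimer in tris acetate buffer pH 7.5, 40 mM for Pip dimers and 10 mM for NMP dimers; 1 h dark incubation at room temperature; 0.8% agarose gel, 74 V (5 V/cm), 1 h 15 min. Equivalence ratio in base-pair units, taken where supercoiling is removed and closed and nicked circles co-migrate; ≥3 titrations.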

[4] = system: CCRF-CEM; experiment: Cell cycle arrest in human CCRF-CEM cells assessed as accumulation at G2/M phase after 24 hrs by flow cytometry; format: functional, cell-based; summary of the method: as §1
[5] = system: CCRF-CEM; experiment: Cell cycle arrest in human CCRF-CEM cells assessed as accumulation at G2/M phase at 5 times IC50 after 24 hrs by flow cytometry; format: functional; summary of the method: as §1
[6] = system: CCRF-CEM; experiment: Cell cycle arrest in human CCRF-CEM cells assessed as accumulation at G2/M phase at 1 time IC50 after 24 hrs by flow cytometry; format: functional; summary of the method: as §1

| SMILES | Ratio [3] | Activity [1] [%] | IC50 [2] [nM] | Activity [4] | Activity [5] [%] | Activity [6] [%] |
| --- | --- | --- | --- | --- | --- | --- |
| CN1CCC(NC(=O)c2cccc3c(NCCCNCCCNc4c5ccccc5nc5c(C(=O)NC6CCN(C)CC6)cccc45)c4ccccc4nc23)CC1 | 0.24 | 50 | 680 |  |  |  |
| Cc1c2oc3c(C)ccc(C(=O)N[C@@H]4C(=O)N[C@H](C(C)C)C(=O)N5CCC[C@H]5C(=O)N(C)CC(=O)N(C)[C@@H](C(C)C)C(=O)O[C@@H]4C)c3nc-2c(C(=O)N[C@@H]2C(=O)N[C@H](C(C)C)C(=O)N3CCC[C@H]3C(=O)N(C)CC(=O)N(C)[C@@H](C(C)C)C(=O)O[C@@H]2C)c(N)c1=O [DACTINOMYCIN] (I: T[dV]P[Sar][NMeV] / II: T[dV]P[Sar][NMeV]; ester I:1-I:C, II:1-II:C; linker I:N-II:N via Actinocin(1to9)) |  |  | 1.6 | inactive |  |  |
| CN1CCC(NC(=O)c2cccc3c(NCCN4CCN(CCNc5c6ccccc6nc6c(C(=O)NC7CCN(C)CC7)cccc56)CC4)c4ccccc4nc23)CC1 |  |  | 800 |  | 52 |  |
| O=C(NCCN1CCCCC1)c1cccc2c(NCCN3CCN(CCNc4c5ccccc5nc5c(C(=O)NCCN6CCCCC6)cccc45)CC3)c3ccccc3nc12 | 0.13 |  | 130 | inactive |  |  |
| CN1CCC(NC(=O)c2cccc3c(NCCCCCCNc4c5ccccc5nc5c(C(=O)NC6CCN(C)CC6)cccc45)c4ccccc4nc23)CC1 | 0.25 |  | 210 |  |  |  |
| CN1CCC(NC(=O)c2cccc3c(NCCCCCCCCNc4c5ccccc5nc5c(C(=O)NC6CCN(C)CC6)cccc45)c4ccccc4nc23)CC1 | 0.175 | 43 | 130 |  |  |  |
| CN1CCC(NC(=O)c2cccc3c(NCCCCNCCCNc4c5ccccc5nc5c(C(=O)NC6CCN(C)CC6)cccc45)c4ccccc4nc23)CC1 | 0.21 |  | 340 |  |  |  |
| CN1CCC(NC(=O)c2cccc3c(NCCNCCNCCNc4c5ccccc5nc5c(C(=O)NC6CCN(C)CC6)cccc45)c4ccccc4nc23)CC1 | 0.11 | 40 | 1100 |  |  |  |
| COc1cc(NS(C)(=O)=O)ccc1Nc1c2ccccc2nc2ccccc12 [AMSACRINE] |  |  | 130 |  |  | 68 |
| CN(C)CCNC(=O)c1cccc2c(N)c3ccccc3nc12 |  | 61 | 120 |  |  |  |

The next lines start with results.

| Ratio [3] | SMILES | Activity [1] [%] | IC50 [2] [nM] | Activity [4] | Activity [5] [%] | Activity [6] [%] |
| --- | --- | --- | --- | --- | --- | --- |
| 0.14 | O=C(NCCN1CCCCC1)c1cccc2c(NCCCCCCNc3c4ccccc4nc4c(C(=O)NCCN5CCCCC5)cccc34)c3ccccc3nc12 |  | 200 | inactive |  |  |
| 0.16 | O=C(NCCN1CCCCC1)c1cccc2c(NCCNCCNCCNc3c4ccccc4nc4c(C(=O)NCCN5CCCCC5)cccc34)c3ccccc3nc12 |  | 270 | inactive |  |  |
| 0.16 | O=C(NCCN1CCCCC1)c1cccc2c(NCCCCCCCCNc3c4ccccc4nc4c(C(=O)NCCN5CCCCC5)cccc34)c3ccccc3nc12 |  | 99 | inactive |  |  |
| 0.135 | O=C(NCCN1CCCCC1)c1cccc2c(NCCCCNCCCNc3c4ccccc4nc4c(C(=O)NCCN5CCCCC5)cccc34)c3ccccc3nc12 |  | 230 | inactive |  |  |
| 0.14 | O=C(NCCN1CCCCC1)c1cccc2c(NCCCNCCCNc3c4ccccc4nc4c(C(=O)NCCN5CCCCC5)cccc34)c3ccccc3nc12 |  | 260 | inactive |  |  |
